From ChEMBL document CHEMBL1153380, “Discovery of potent and orally active 3-alkoxy-5-phenoxy-N-thiazolyl benzamides as novel allosteric glucokinase activators” (Bioorg Med Chem, 2009)
pEC50: −log10 of the molar value. Active and inactive are the calls of the source. No cut-off for these calls is given here.

How the values were obtained:
[1] = biological target: T1, Hexokinase-4 (Homo sapiens, UniProt P35557); assay: Activation of flag-tagged human recombinant liver glucokinase expressed in Escherichia coli by glucose-6-phosphate dehydrogenase coupled continuous spectrophotometric assay in presence of 10 mM glucose
T1 sequence (P35557 whole entry): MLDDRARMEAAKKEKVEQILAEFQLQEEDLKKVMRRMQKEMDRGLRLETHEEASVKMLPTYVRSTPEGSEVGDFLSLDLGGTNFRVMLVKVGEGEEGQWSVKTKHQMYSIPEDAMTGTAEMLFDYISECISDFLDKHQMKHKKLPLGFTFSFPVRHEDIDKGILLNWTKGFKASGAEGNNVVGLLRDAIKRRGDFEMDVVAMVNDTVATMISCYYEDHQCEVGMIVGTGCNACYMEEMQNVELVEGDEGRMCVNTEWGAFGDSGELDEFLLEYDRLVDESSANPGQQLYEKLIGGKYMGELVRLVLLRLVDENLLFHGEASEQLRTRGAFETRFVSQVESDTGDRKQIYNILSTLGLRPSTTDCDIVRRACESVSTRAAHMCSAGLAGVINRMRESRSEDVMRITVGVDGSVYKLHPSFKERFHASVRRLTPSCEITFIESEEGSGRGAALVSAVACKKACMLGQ

[2] = biological target: T1, Hexokinase-4; assay: Activation of flag-tagged human recombinant liver glucokinase expressed in Escherichia coli by glucose-6-phosphate dehydrogenase coupled continuous spectrophotometric assay in presence of 2.5 mM glucose
[3] = Total clearance in Sprague-Dawley rat at 1 mg/kg, iv; type: ADME, organism-based; parameters: dose 1 mg/kg, route intravenous; conditions: in vivo
[4] = Volume of distribution at steady state in Sprague-Dawley rat at 1 mg/kg, iv; type: ADME, organism-based; parameters: dose 1 mg/kg, route intravenous; conditions: in vivo, read-out: Vdss
[5] = test system: Rattus norvegicus; assay: Glucose lowering effect in overnight-fasted po dosed Wistar rat assessed as decrease in glucose AUC level administered 30 mins before oral glucose challenge by OGTT; type: functional, organism-based
Procedure, shortened: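 Rats dosed orally in 0.5% methylcellulose vehicle, then given an oral glucose challenge (2 g/kg) 30 min later. Plasma glucose measured just before and after the challenge. Glucose AUC used as read-out.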

[6] = Half life in Sprague-Dawley rat at 1 mg/kg, iv; type: ADME, organism-based; parameters: dose 1 mg/kg, route intravenous; conditions: in vivo
[7] = Tmax in Sprague-Dawley rat at 3 mg/kg, po; type: ADME, organism-based; parameters: dose 3 mg/kg, route oral; conditions: in vivo
[8] = Oral bioavailability in Sprague-Dawley rat at 3 mg/kg; type: ADME, organism-based; conditions: in vivo
[9] = test system: Mus musculus; assay: Glucose lowering effect in normal-fed ICR mouse assessed as decrease in plasma glucose AUC level at 30 mg/kg, po; type: functional, organism-based; parameters: dose 30 mg/kg
Procedure, shortened: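 Mice given a single oral dose in 0.5% methylcellulose vehicle. Blood glucose measured just before dosing and at 0.5, 1, 1.5, 2, 3 and 4 h after dosing.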

[10] = Cmax in Sprague-Dawley rat at 3 mg/kg, po; type: ADME, organism-based; parameters: dose 3 mg/kg, route oral; conditions: in vivo
[11] = AUC (0 to infinity) in Sprague-Dawley rat at 3 mg/kg, po; type: ADME, organism-based; parameters: time infinity, dose 3 mg/kg, route oral; conditions: plasma
[12] = AUC (0 to infinity) in Sprague-Dawley rat at 1 mg/kg, iv; type: ADME, organism-based; parameters: time infinity, dose 1 mg/kg, route intravenous; conditions: plasma

Compound Cc1cccc(Oc2cccc(C(=O)Nc3nc(C)cs3)c2)c1 has a pEC50 [1] of 5.64 and a pEC50 [2] of 5.09.

Cc1csc(NC(=O)c2cc(Oc3ccccc3)cc(Oc3cccc(S(C)(=O)=O)c3)c2)n1 showed a pEC50 [1] of 6.03 and a pEC50 [2] of 5.96.

Compound Cc1csc(NC(=O)c2cccc(Oc3ccccc3F)c2)n1 has a pEC50 [1] of 6.35 and a pEC50 [2] of 5.62.

With Cc1csc(NC(=O)c2cc(Oc3ccccc3S(C)(=O)=O)ccc2Oc2ccccc2)n1 the pEC50 [1] was < 4.52 and the pEC50 [2] was < 4.52.

With CCOc1cc(Oc2ccccc2S(C)(=O)=O)cc(C(=O)Nc2nc(C)cs2)c1 the pEC50 [1] was 5.68 and the pEC50 [2] was 5.62.

Cc1csc(NC(=O)c2cc(Oc3ccccc3)cc(Oc3ccc(S(C)(=O)=O)cc3)c2)n1 showed a pEC50 [1] of 6.46 and a pEC50 [2] of 6.38.

Cc1csc(NC(=O)c2cc(Oc3cccc(S(C)(=O)=O)c3)cc(OC(C)C)c2)n1 showed a pEC50 [1] of 7.05 and a pEC50 [2] of 5.96.

For Cc1csc(NC(=O)c2cc(Oc3ccc(S(C)(=O)=O)cc3)cc(OC(C)C)c2)n1, the clearance [3] was 4.1 mL/min/kg, the Vd [4] was 0.4 L/kg and the pEC50 [1] was 6.89. The Activity [5] was “Dose-dependent effect”, the half-life [6] was 1.1 h and the Tmax [7] was 1 h. For the same compound, the bioavailability [8] was 40%, the Activity [9] was “Active” and the Cmax [10] was 2900 nM. It also gave a pEC50 [2] of 6.48, an AUC(0-inf) [11] of 12 µM·h and an AUC(0-inf) [12] of 9.7 µM·h.

For Cc1csc(NC(=O)c2cc(Oc3ccccc3S(C)(=O)=O)ccc2OC(C)C)n1, the pEC50 [1] was < 4.52 and the pEC50 [2] was < 4.52.

Work on Cc1csc(NC(=O)c2cc(Oc3ccccc3)cc(Oc3ccccc3S(C)(=O)=O)c2)n1 yielded a pEC50 [1] of 6.21 and a pEC50 [2] of 5.96.

CCOc1ccccc1Oc1cccc(C(=O)Nc2nc(C)cs2)c1 showed a pEC50 [1] of 5.72 and a pEC50 [2] of 5.27.

Work on Cc1csc(NC(=O)c2cccc(Oc3ccc(F)cc3)c2)n1 yielded a pEC50 [1] of 5.38 and a pEC50 [2] of 4.68.

Cc1ccc(Oc2cccc(C(=O)Nc3nc(C)cs3)c2)cc1 showed a pEC50 [1] of 5.19 and a pEC50 [2] of 5.23.

Cc1csc(NC(=O)c2cccc(Oc3cccc(S(C)(=O)=O)c3)c2)n1 showed a pEC50 [1] of 5.96 and a pEC50 [2] of 4.74.

With Cc1csc(NC(=O)c2cccc(Oc3ccccc3C)c2)n1 the pEC50 [1] was 6.09 and the pEC50 [2] was 5.49.

Compound Cc1csc(NC(=O)c2cccc(Oc3ccc(S(C)(=O)=O)cc3)c2)n1 has a pEC50 [1] of 5.47 and a pEC50 [2] of 4.54.

In the case of Cc1csc(NC(=O)c2cc(Oc3ccccc3S(C)(=O)=O)cc(OC(C)C)c2)n1, the pEC50 [1] was 6.36 and the pEC50 [2] was 5.68.

Compound Cc1csc(NC(=O)c2cccc(Oc3ccccc3S(C)(=O)=O)c2)n1 has a pEC50 [1] of 5.96 and a pEC50 [2] of 5.26.

COc1ccccc1Oc1cccc(C(=O)Nc2nc(C)cs2)c1 showed a pEC50 [1] of 6.31 and a pEC50 [2] of 5.66.

In the case of COc1cc(Oc2ccccc2S(C)(=O)=O)cc(C(=O)Nc2nc(C)cs2)c1, the pEC50 [1] was 5.72 and the pEC50 [2] was 4.96.

With Cc1csc(NC(=O)c2cccc(Oc3cccc(F)c3)c2)n1 the pEC50 [1] was 5.66 and the pEC50 [2] was 5.20.

Cc1csc(NC(=O)c2cccc(Oc3ccccc3)c2)n1 gave a pEC50 [1] of 6.10 and a pEC50 [2] of 4.72.
